Experimental findings from the array DNA melting data of Ke et al. (doi:10.1101/2024.01.08.574731) are described below.

Data set [1] is described as follows: folding enthalpy; higher = less favourable; fluorescence melt of hairpins on a sequencing array, two-state fit. The following applies: sodium 0.088 M. An outline of the steps: (§1)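 Cy3 fluorescence of library hairpins on a sequenced MiSeq flow cell, with annealed Cy3 and quencher oligos, was imaged in 50 mM Na-HEPES pH 8.0, 25 mM NaCl in 2.5 °C steps up to 60 °C. Signals were normalised to pre-quench Cy3 and to control variants. Melting temperature and folding enthalpy came from bootstrapped two-state fits, inverse-variance combined over four replicates. Fitted temperatures were raised by 9.35 °C to match UV melts.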

The nature of data set [2]: melting temperature; fluorescence melt of hairpins on a sequencing array, two-state fit, raised by 9.35 °C to match UV melts. The following applies: sodium 0.088 M. Put shortly:
as §1

Take GGAGTGCGAAAGCAATCC (((.(((....))).))): the folding enthalpy in data set [1] was -35.7 kcal/mol. Moreover, the Tm in data set [2] came out at 60.1 °C.

For the sequence GGAGTGTCGAAAGACTCC (((..(((....)))))), the folding enthalpy in data set [1] is -17.2 kcal/mol. For the same sequence, the Tm in data set [2] stood at 39.2 °C.

Take GGAGTTCGAAAGAATCC (((.(((....)))))): the folding enthalpy in data set [1] was -17.5 kcal/mol. The Tm in data set [2] was 33.5 °C.

For GGAGTTGGAAACAGCTCC ((((.((....)).)))), the folding enthalpy in data set [1] was -43.9 kcal/mol. Besides, the Tm in data set [2] was 50.2 °C.

As for GGATAACCGAAAGGTTCC (((..(((....)))))), in data set [1], the folding enthalpy is -14.1 kcal/mol. Besides, in data set [2], the Tm turned out to be 32.4 °C.

For GGATAACGAAAGTTTCC (((.(((....)))))), the folding enthalpy in data set [1] was -20.4 kcal/mol. In addition, the Tm in data set [2] came to 40.1 °C.

Turning to GGATAAGGAAACCTATCC (((((.(....).))))), the folding enthalpy in data set [1] is -30.3 kcal/mol. The Tm in data set [2] amounted to 33.5 °C.

As to GGATAAGGAAACTTGTCC (((.(((....))).))), the folding enthalpy in data set [1] was -29.6 kcal/mol. Also, the Tm in data set [2] was determined as 39.2 °C.

With GGATACCGAAAGGTGTCC (((.(((....))).))), in data set [1], the folding enthalpy was -44 kcal/mol. The Tm in data set [2] stood at 58.8 °C.

Turning to GGATACGAAAGTAACTCC ((((((....)))..))), the folding enthalpy in data set [1] was -16 kcal/mol. Further, the Tm in data set [2] came to 30.6 °C.

On to GGATACGAAAGTACCTCC ((((((....)))..))), for which the folding enthalpy in data set [1] is -20 kcal/mol. In data set [2], the Tm is 40.1 °C.

GGATACGAAAGTATCTCC ((((((....)))..))): the folding enthalpy in data set [1] is -13.3 kcal/mol. Further, the Tm in data set [2] is 46.2 °C.

As for GGATACGGAAACGTGTCC (((.(((....))).))), in data set [1], the folding enthalpy was -46.1 kcal/mol. Besides, the Tm in data set [2] came out at 52.7 °C.

Consider GGATCAGGAAACTGGTCC (((.(((....))).))), for which the folding enthalpy in data set [1] is -39.2 kcal/mol. The Tm in data set [2] came out at 51.3 °C.

Regarding GGATCCCCGAAAGGGTCC (((..(((....)))))), in data set [1], the folding enthalpy is -19.8 kcal/mol. For the same sequence, the Tm in data set [2] was 45.3 °C.

As to GGATCCCGAAAGGGTTCC (((.(((....))).))), in data set [1], the folding enthalpy was -29.8 kcal/mol. Besides, in data set [2], the Tm turned out to be 54.3 °C.

In the case of GGATCCGAAAGGAATTCC ((((((....)))..))), the folding enthalpy in data set [1] was -14.1 kcal/mol. In addition, in data set [2], the Tm was 32.2 °C.

In the case of GGATCCGAAAGGATCTCC ((((((....)))..))), in data set [1], the folding enthalpy is -9.17 kcal/mol. Moreover, the Tm in data set [2] was 53.6 °C.

GGATCGGGAAACCGATTC (.(((((....))))).): in data set [1], the folding enthalpy was -26.6 kcal/mol. In data set [2], the Tm was 50.6 °C.

For the sequence GGATCTGGAAACAGGTTC (.(.(((....))).).), the folding enthalpy in data set [1] is -14.1 kcal/mol. The Tm in data set [2] was 30.5 °C.

For the sequence GGATCTGGAAACGGATTC (.(((.(....).))).), in data set [1], the folding enthalpy was -28.5 kcal/mol. In addition, the Tm in data set [2] turned out to be 31.5 °C.

Consider GGATGACCGAAAGGTTCC (((..(((....)))))), for which the folding enthalpy in data set [1] is -10.9 kcal/mol. Besides, in data set [2], the Tm stood at 34.2 °C.

As for GGATGACGAAAGTCGTCC (((.(((....))).))), the folding enthalpy in data set [1] was -38.4 kcal/mol. Also, the Tm in data set [2] worked out at 64.5 °C.

With GGATGAGGAAACTCATCC (((((((....))))))), in data set [1], the folding enthalpy was -43.5 kcal/mol. Besides, the Tm in data set [2] worked out at 63.1 °C.

Take GGATGAGGAAACTTGTCC (((..((....))..))): the folding enthalpy in data set [1] was -24.4 kcal/mol. In addition, the Tm in data set [2] turned out to be 31.1 °C.

On to GGATGCACGAAAGTGTCC (((..(((....)))))), for which, in data set [1], the folding enthalpy was -14 kcal/mol. The Tm in data set [2] came out at 30.8 °C.

In the case of GGATGCCGAAAGGCCTCC (((.(((....))).))), in data set [1], the folding enthalpy was -24.9 kcal/mol. Also, the Tm in data set [2] was 50.5 °C.

As to GGATGCCGAAAGGCTCC (((.(((....)))))), the folding enthalpy in data set [1] was -17.8 kcal/mol. The Tm in data set [2] stood at 55 °C.

For GGATGCGAAAGCAACTCC ((((((....)))..))), the folding enthalpy in data set [1] was -11.9 kcal/mol. The Tm in data set [2] is 41.8 °C.

As to GGATGCGAAAGCACATCC ((((((....)))..))), in data set [1], the folding enthalpy is -19.2 kcal/mol. In data set [2], the Tm is 42.2 °C.

For GGATGCGAAAGCACGTCC ((((((....)))..))), in data set [1], the folding enthalpy was -12 kcal/mol. Further, in data set [2], the Tm stood at 33.1 °C.

On to GGATGCGAAAGCACTCC ((((((....))).))), for which the folding enthalpy in data set [1] was -29 kcal/mol. In addition, the Tm in data set [2] worked out at 49.6 °C.

In the case of GGATGCGAAAGCATCTCC ((((((....)))..))), in data set [1], the folding enthalpy was -9.29 kcal/mol. For the same sequence, the Tm in data set [2] turned out to be 52.6 °C.

GGATGCGAAAGCATTCC ((((((....))).))): the folding enthalpy in data set [1] was -16.9 kcal/mol. Also, in data set [2], the Tm was determined as 55.9 °C.

GGATGCGGAAACGCGTTC (.(.(((....))).).): the folding enthalpy in data set [1] was -17.4 kcal/mol. Moreover, the Tm in data set [2] worked out at 41.5 °C.

As for GGATGGAAACATCC (((((....))))), the folding enthalpy in data set [1] was -29.8 kcal/mol. The Tm in data set [2] amounted to 51.8 °C.
